PMC3074353 (Biochemistry, 2011)
Where two headings read alike, the source gives them in different places.

Legend:
[1] = biological target: T1, PTP1B (amino acids 1–321) (Homo sapiens, UniProt P18031); assay: PTP activity assay with synthetic pY peptides as substrates, PTP1B; assay type: biochemical
T1 sequence (P18031 1-321): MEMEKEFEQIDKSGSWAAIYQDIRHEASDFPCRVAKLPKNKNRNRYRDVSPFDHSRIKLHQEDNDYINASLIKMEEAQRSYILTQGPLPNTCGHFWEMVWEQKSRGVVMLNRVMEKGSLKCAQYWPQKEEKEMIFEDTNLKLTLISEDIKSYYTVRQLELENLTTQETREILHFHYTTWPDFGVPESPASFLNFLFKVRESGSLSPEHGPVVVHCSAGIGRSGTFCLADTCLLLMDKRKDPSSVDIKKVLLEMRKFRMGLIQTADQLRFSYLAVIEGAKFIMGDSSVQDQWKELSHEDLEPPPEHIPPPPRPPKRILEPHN
Procedure, shortened: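 PTP1B catalytic fragment (residues 1–321) expressed in E. coli, quantified by Bradford against BSA. For alanine-scan peptides, kinetic constants came from fitting progress curves to the integrated Michaelis–Menten equation.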

[2] = system: catalytic domain of SHP-2 [SHP-2(ΔSH2)]; assay: PTP activity assay with synthetic pY peptides as substrates, SHP-2; assay type: biochemical; details: for Km / kcat/KM: same buffer pH 7.4, three or more independent experiments; for Km: mean ± SD
[3] = system: catalytic domain of SHP-1 [SHP-1(ΔSH2)]; assay: PTP activity assay with synthetic pY peptides as substrates, SHP-1; assay type: biochemical; details: for Km / kcat/KM: same buffer pH 7.4, three or more independent experiments; for Km: mean ± SD
catalytic domain of SHP-1 [SHP-1(ΔSH2)], sequence (P29350 244-515 limits assumed, stated change not applied): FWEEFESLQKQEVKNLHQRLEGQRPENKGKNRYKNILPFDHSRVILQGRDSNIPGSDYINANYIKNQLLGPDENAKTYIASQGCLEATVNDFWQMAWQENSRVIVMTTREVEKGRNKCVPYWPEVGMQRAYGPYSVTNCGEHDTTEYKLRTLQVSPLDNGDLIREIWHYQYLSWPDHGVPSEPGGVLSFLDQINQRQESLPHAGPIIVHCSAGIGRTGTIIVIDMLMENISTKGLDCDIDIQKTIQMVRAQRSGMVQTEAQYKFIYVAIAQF

[4] = biological target: T2, RPTPα (amino acids 224–802) (Homo sapiens, UniProt P18433); assay: PTP activity assay with synthetic pY peptides as substrates, RPTPα; assay type: biochemical; details: for Km: same buffer pH 7.4, mean ± SD, three or more independent experiments; for kcat/KM: same buffer pH 7.4, three or more independent experiments
[5] = biological target: T2, RPTPα (amino acids 224–802); details: literature value, ref [20]; cited from earlier work
[6] = biological target: T1, PTP1B (amino acids 1–321); details: ref [36], cited from earlier work

Compound	Km ([2]; SHP-2) [µM]	kcat/KM ([2]; SHP-2) [M⁻¹ s⁻¹]	Km ([3]; SHP-1) [µM]	kcat/KM ([3]; SHP-1) [M⁻¹ s⁻¹]	other results
Ac-RTLAApYRFQK-NH2					kcat/KM value [1]: 220000 M⁻¹ s⁻¹
Ac-DWEDFpYAA-NH2	17 ± 2	1.7e+06			
Ac-EIFDFpYAA-NH2	54 ± 6	480000	27 ± 4	1.2e+06	
Ac-RTLAApYEEVH-NH2					kcat/KM value [1]: 840000 M⁻¹ s⁻¹
O=[N+]([O-])c1ccc(OP(=O)(O)O)cc1 [pNPP, reference compound]					Km [4]: 2700 ± 300 µM; kcat/KM [4]: 190 M⁻¹ s⁻¹
DFEDFpYAA	23 ± 2	1.6e+06			
Ac-WDEDFpYSASA-NH2	46 ± 10	1.1e+06	53 ± 10	700000	increase of kcat/KM relative to Ac-SASASpYSASA-NH2 ([3]; SHP-1): 54 fold; kcat/KM [4]: 69000 M⁻¹ s⁻¹; increase of kcat/KM relative to Ac-SASASpYSASA-NH2 ([2]; SHP-2): 61 fold; higher activity of SHP-2 than of SHP-1 (kcat/KM ratio) ([2]; SHP-2 versus SHP-1): 1.6 fold
TATEPQpYQPGENL					Km [5]: 1070 ± 30 µM; kcat [5]: 9.7 ± 0.2 s⁻¹; kcat/KM [5]: 9100 M⁻¹ s⁻¹
TSTEPQpYQPGENL					Km [5]: 1160 ± 140 µM; kcat [5]: 8.9 ± 0.5 s⁻¹; kcat/KM [5]: 7700 M⁻¹ s⁻¹
FDEDFpYAA	31 ± 6	1e+06			
DAEDFpYAA	28 ± 3	1.1e+06			
Ac-AAAAApYRHRR-NH2					Km [4]: 2600 ± 200 µM; kcat/KM [4]: 12000 M⁻¹ s⁻¹; kcat/KM value [1]: > 10^5 M^−1 s^−1
Ac-SASASpYSASA-NH2	2300 ± 400	18000	1990 ± 420	13000	Km [4]: 530 ± 150 µM; kcat/KM [4]: 43000 M⁻¹ s⁻¹
EADTApYAA					Km [4]: 1400 ± 100 µM; kcat/KM [4]: 19000 M⁻¹ s⁻¹
Ac-WDEDFpYDWEF-NH2	6.3 ± 0.4	6.8e+06	3.2 ± 0.3	2.3e+07	kcat/KM value ([3]; SHP-1): 2.3e+07 M⁻¹ s⁻¹; increase of activity relative to peptide 6 (Ac-WDEDFpYSASA-NH2) ([2]; SHP-2, C-terminal SASA replaced by acidic motif DWEF): 6.2 fold
AYTEpYTpYAA			9.1 ± 1	1.9e+06	
Ac-AKFEDTpYAA-NH2			58 ± 13	340000	
Ac-AAAApYAAAA-NH2					kcat/KM ([6]; literature value): 1.3 ^b μM^−1 s^−1; kcat/KM value [6]: 1.3e+06 M⁻¹ s⁻¹

Compound	Km ([2]; SHP-2) [µM]	kcat/KM ([2]; SHP-2) [M⁻¹ s⁻¹]	Km ([3]; SHP-1) [µM]	kcat/KM ([3]; SHP-1) [M⁻¹ s⁻¹]	other results
WRKRFpYDWEF	560 ± 140	2300	780 ± 640	2200	
Ac-AVWEFpYpYAA-NH2			7.5 ± 2	3.3e+06	
Ac-RRISTpYAA-NH2					Km [4]: 1200 ± 100 µM; kcat/KM [4]: 41000 M⁻¹ s⁻¹; kcat/KM value [1]: > 10^5 M^−1 s^−1
Ac-RTLAApYAAAA-NH2					kcat/KM value [1]: 510000 M⁻¹ s⁻¹
Ac-AAAAApYEEVH-NH2					kcat/KM [4]: 39000 M⁻¹ s⁻¹
WDEDFpYRWKF	210 ± 35	340000	150 ± 15	280000	
Ac-WAGDDpYAA-NH2	68 ± 15	530000	45 ± 5	1.3e+06	higher reactivity to SHP-1 than to SHP-2 (kcat/KM ratio) ([3]; SHP-1 versus SHP-2): 2.5 fold
Ac-FDIDIpYAA-NH2	39 ± 5	770000	13 ± 1	2.5e+06	
Ac-WDEDFpYAA-NH2	43 ± 2	1.1e+06			
O=P(O)(O)Oc1ccccc1 [Phenyl phosphate, reference compound]					kcat/KM [4]: 20 M⁻¹ s⁻¹
Ac-ARKRIpYAA-NH2					Km [4]: 490 ± 30 µM; kcat/KM [4]: 80000 M⁻¹ s⁻¹; kcat/KM value [1]: > 10^5 M^−1 s^−1
ADEDFpYAA	34 ± 2	820000			
Ac-ASSDDpYAA-NH2					kcat/KM [4]: 13000 M⁻¹ s⁻¹
LIEDNEpYTARQGA					Km [5]: 770 ± 20 µM; kcat [5]: 8.3 ± 0.2 s⁻¹; kcat/KM [5]: 11000 M⁻¹ s⁻¹
Ac-FYDIDpYAA-NH2	66 ± 13	750000	28 ± 2	2.4e+06	
Ac-ApYpYWTApYAA-NH2					kcat/KM value [1]: 1.51e+07 M⁻¹ s⁻¹
Ac-SASASpYDWEF-NH2	180 ± 7	190000	48 ± 9	250000	increase of kcat/KM relative to Ac-SASASpYSASA-NH2 ([3]; SHP-1): 19 fold; increase of kcat/KM relative to Ac-SASASpYSASA-NH2 ([2]; SHP-2): 10 fold
